Published values pooled from the literature.
Protocols differ between the studies behind these lines.
Target: RAC-gamma serine/threonine-protein kinase (AKT3, Homo sapiens, UniProt Q9Y243)

| SMILES | observed | technique | tested at | remaining binding [%] |
| --- | --- | --- | --- | --- |
| COc1cnc(Nc2cccc(S(N)(=O)=O)c2)nc1N1CCN(c2ccccc2)CC1 | binding | competition with immobilised ligand | 1 µM | 100 |
| COc1ccnn2ncc(-c3ccnc(N(C)C)n3)c12 | binding | – | 1 µM | 98 |
| CCc1ccccc1C(=O)Nc1n[nH]c2c(C)c(F)c(C3C(C#N)=C(C)N(C)C(C)=C3C#N)cc12 | cell-free assay | competition with immobilised ligand | 1 µM | 100 |
| Cc1cnc(Nc2ccc(C(=O)N3CCC(N4CCCC4)CC3)cc2)nc1-c1cc2ccccc2s1 | binding | competition with immobilised ligand | 1 µM | 100 |
| FC(F)(F)Oc1cccc(-c2cnc3ccc(-c4ccncc4)nn23)c1 | cell-free assay | competition with immobilised ligand | 5 µM | 99 |
| CCN1CCN(Cc2ccc(C(=O)Nc3ccc(C)c(Oc4ccc5c(c4)CC(=O)N5)c3)cc2C(F)(F)F)CC1 | binding | competition with immobilised ligand | 1 µM | 89 |
| COc1cnc(Nc2cccc(S(N)(=O)=O)c2)nc1N1CCN(c2ccccc2)C(=O)C1 | binding | competition with immobilised ligand | 1 µM | 100 |
| COc1ccc2c(c1)O[C@H](c1ccc(OC)c(OC)c1)C[C@@H]2NC(=O)C1(c2ccc3c(c2)OC(F)(F)O3)CC1 | cell-free assay | competition with immobilised ligand | 1 µM | 100 |
| C=CC(=O)N1CCC(C(=O)NCC(=O)N2CCN(c3nc(-c4cnc(N)nc4C(F)F)nc(N4CCOCC4)n3)CC2)CC1 | binding | competition with immobilised ligand | 1 µM | 100 |
| O=C(NS(=O)(=O)c1ccc(NCC2CCOCC2)c([N+](=O)[O-])c1)c1ccc(N2CCN(Cc3ccc(C(F)(F)F)cc3-c3ccc(Cl)cc3)CC2)cc1Oc1cnc2[nH]ccc2c1 | cell-free assay | competition with immobilised ligand | 1 µM | 89 |
| CN(CCCC(F)(F)F)c1nccc(-c2cnn3ncccc23)n1 | binding | – | 1 µM | 83 |
| O=C(c1ccc(Nc2nccc(-c3cc4ccccc4s3)n2)cc1)N1CCC(N2CCCC2)CC1 | binding | competition with immobilised ligand | 1 µM | 100 |
| Cc1noc([C@H]2C[C@@H](c3ccc(C(F)(F)F)cc3)CN(C(=O)N3CCS(=O)(=O)C3)C2)n1 | cell-free assay | competition with immobilised ligand | 1 µM | 100 |
| C[C@@H]1CCN(c2nccc(-c3cnn4ncccc34)n2)C1 | binding | – | 1 µM | 78 |
| O=C(c1ccc(Nc2ncc(Cl)c(-c3cc4ccccc4s3)n2)cc1)N1CCC(N2CCCC2)CC1 | binding | competition with immobilised ligand | 1 µM | 100 |
| N[C@H]1CCN(c2nccc(-c3cnn4ncccc34)n2)C1 | binding | – | 1 µM | 100 |
| O=C(NCC1CCOCC1)c1n[nH]cc1NC(=O)c1c(F)cccc1F | binding | competition with immobilised ligand | 1 µM | 90 |
| Cc1cnn2ncc(-c3ccnc(N(C)C)n3)c2c1 | binding | – | 1 µM | 98 |
| c1ccc(N2CCN(Cc3nc4ccccc4[nH]3)CC2)nc1 | binding | competition with immobilised ligand | 1 µM | 100 |
| CN(C)c1ncc(F)c(-c2cnn3ncccc23)n1 | binding | – | 1 µM | 100 |
| O=C(O)[C@@H]1[C@@H](Cn2nnc3ccccc3c2=O)CC[C@H]1C(=O)c1ccc(OCCC2CCOCC2)cc1 | cell-free assay | competition with immobilised ligand | 1 µM | 100 |
